Compound activity (PubChem)
TAAR1 antag – antagonists of human TAAR1; CHO RD-HGA16 TAAR1, Fluo-8 calcium fluorescence, antagonist; actives 1.5% (n = 360,000); inhibition, % at 3 µM; Q96RJ0;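 active means inhibition above a per-plate cutoff, the mean inhibition of test compounds on that plate plus 3 SD, cut at about 49% in these data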
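Material: RD-HGA16 CHO cells with stable hTAAR1 and Gα16; Dosing: single nominal final test compound concentration of 3 µM; Schedule: seeding 17-24 h prior, 75-min 37 °C, 30-min RT dye loading; Detection: kinetic Fluo-8 calcium fluorescence measurement; Measure: % inhibition from peak post-agonist over basal fluorescence ratio; Benchmarks: vehicle and agonist controls.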
OX1R antag-1 – human HCRTR1 antagonism; O43613; CHO/OX1R cells, Fluo-8 calcium fluorescence, orexin A; inhibition, % at 5 µM; actives 0.43% (n = 330,000);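 active means inhibition above its plate's threshold, mean inhibition of all tested compounds on the plate plus 3 SD, cut at about 37% in these data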
Target sequence (O43613 whole entry, looked up): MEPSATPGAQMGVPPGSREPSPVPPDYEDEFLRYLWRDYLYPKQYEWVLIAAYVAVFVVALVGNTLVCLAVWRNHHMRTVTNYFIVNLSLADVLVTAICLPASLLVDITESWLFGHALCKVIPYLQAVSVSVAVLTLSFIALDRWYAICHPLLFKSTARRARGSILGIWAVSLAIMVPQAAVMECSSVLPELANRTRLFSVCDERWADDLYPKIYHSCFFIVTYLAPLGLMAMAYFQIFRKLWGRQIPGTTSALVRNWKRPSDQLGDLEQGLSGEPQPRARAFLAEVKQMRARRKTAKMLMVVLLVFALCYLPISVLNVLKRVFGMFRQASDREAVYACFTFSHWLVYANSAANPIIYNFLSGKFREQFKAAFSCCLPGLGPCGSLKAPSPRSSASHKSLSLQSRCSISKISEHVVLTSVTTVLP
GalR3 antag – antagonists of human GalR3; O60755; HEK293 GalR3-CNG cAMP membrane potential fluorescence; galR3 body fused to GalR1 C-terminus; AID 651719; inhibition, % at 3 µM; actives 0.44% (n = 360,000);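 active means inhibition above the screen-wide average plus 3 SD, cut at about 13% in these data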;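 further: forskolin and galanin both at EC90 stimulate the cells; cAMP rise reported by CNG channel membrane potential dye signal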
OX1R antag-2 – OX1R (human) antagonism. O43613. OX1R-expressing cells, FRET antagonist read-out. inhibition, % at 6.6 µM. actives 1.8% (n = 330,000); in the data active means inhibition mostly above about 38%, no sharp cut-off; inactive means mostly below about 40%
TAAR1 ag – agonists of human TAAR1; Q96RJ0; CHO RD-HGA16 TAAR1, Fluo-8 calcium fluorescence; vehicle wells 0%, saturating PEA agonist 100%; activation, % at 3 µM; actives 0.99% (n = 360,000); AID 624467;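 active means activation above the mean activation of all test compounds in the run plus 3 SD, cut at about 38% in these data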
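Repeats: no replicates (n 1) | Material: CHO-derived RD-HGA16 cells with stable Gα16 and human TAAR1 | Technique: Kinetic Fluo-8 calcium fluorescence | Schedule: 17-24 h seeding, 75 min 37 °C dye, 30 min RT | Evaluation: % activation from peak over basal fluorescence ratio, DMSO-to-PEA scaled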
CHO parental Ca – counter-screen: ATP calcium response change in parental CHO cells; parental CHO-K1, ATP-induced calcium, Fluo-8 fluorescence; inhibition, % at 5.6 µM; actives 0.63% (n = 330,000); AID 463079;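 active means inhibition above that plate's mean sample inhibition plus 3 SD, cut at about 26% in these data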
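Assay system: parental CHO cells; Read-out basis: percent inhibition of ATP-evoked calcium rise, normalized to controls; Benchmarks: ATP and no-ATP DMSO wells; Compound dosing: single nominal dose of 5.6 µM per compound; Signal: Fluo-8 calcium dye fluorescence; Also added: ATP as calcium-mobilizing challenge; Repeats: singlicate.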
nonsel antag count – nonselective antagonist in TAAR1 antagonist counter-screen | counterscreen cell line, calcium fluorescence, antagonist mode | inhibition, % at 3 µM | shares compounds with TAAR1 antag | actives 77% (n = 2,400); in the data active means inhibition above about 22%;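 further: CHO-Ga16 host cells stimulated with ATP at an EC80 level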
TAAR1 ant conf – human TAAR1 antagonism, confirmed. actives 40% (n = 2,400). TAAR1-expressing cells, fluorescence antagonist read-out. shares compounds with TAAR1 antag. inhibition, % at 3 µM; in the data active means inhibition above about 49%;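 further: CHO-Ga16 host cells challenged with agonist PEA near its EC80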
Ga16 ag counter – nonselective Ga16 agonism, counter-screen; shares compounds with TAAR1 antag; Ga16-expressing cells, calcium fluorescence, agonist counterscreen; activation, % at 3 µM; actives 18% (n = 2,400); AID 651953; in the data active means activation above about 12%
TAAR1 ag count – activates human TAAR1 in antagonist counter-screen; shares compounds with TAAR1 antag; hTAAR1 cell line, fluorescence activation, agonist mode; activation, % at 3 µM; actives 2% (n = 2,400); in the data active means activation above about 37%;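 further: CHO cells stably expressing TAAR1 with calcium dye readout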
Of the large screens only hits and unclear results are named; the others gave an inactive call (follow-up assays come after a bar, where shown); ! = not confirmed by another sample. Hits are enriched below; roughly 4.2% of the tested compounds scored in any of these assays.

CCOc1ccc(NS(=O)(=O)c2ccc(C(=O)NCc3ccncc3)cc2)cc1	none
CN(Cc1ccccc1)C(=O)c1ccc(NC(=O)C2CCN(C(=O)OC(C)(C)C)CC2)cc1	TAAR1 antag 59.6 | nonsel antag count 46.8 | TAAR1 ant conf inactive | Ga16 ag counter 14.3 | TAAR1 ag count inactive
COc1cccc(C2=NCCc3cc4c(cc32)OCO4)c1OC	none
CC(=O)Nc1sc(N/N=C/c2ccc(C)cc2)nc1-c1ccc(C)cc1	TAAR1 antag 53.2 | nonsel antag count inactive | TAAR1 ant conf inactive | Ga16 ag counter inactive | TAAR1 ag count inactive
CCC(=O)N1CCN(c2ccc(-n3c(=O)ccc4cnc5ccc(-c6cnc7ccccc7c6)cc5c43)cc2C(F)(F)F)CC1	TAAR1 antag 50.3 (no result: OX1R antag-1, OX1R antag-2, CHO parental Ca) | nonsel antag count inactive | TAAR1 ant conf inactive | Ga16 ag counter inactive | TAAR1 ag count inactive
C=CCn1c(Cc2c[nH]c3ccccc23)n[nH]c1=S	none
CCOc1ccccc1CNC(=O)CCc1cn(CC)c2ccccc12	none
COc1ccc2[nH]c(=O)c(CN(c3ccccc3OC)S(=O)(=O)c3ccccc3)cc2c1	TAAR1 antag 74 | nonsel antag count 33 | TAAR1 ant conf 49 | Ga16 ag counter inactive | TAAR1 ag count inactive
CCC(C)Sc1cc(-c2nc3ccccn3c2NC2CCCCC2)ccc1OC (configuration not stated)	TAAR1 antag 78.5 | nonsel antag count 42.1 | TAAR1 ant conf 63.1 | Ga16 ag counter inactive | TAAR1 ag count inactive
Cc1ccccc1NC(=O)CCN1CCc2ccccc2C1	TAAR1 antag 104 | nonsel antag count inactive | TAAR1 ant conf inactive | Ga16 ag counter inactive | TAAR1 ag count inactive
CCCCOC(=O)c1ccc(NC(=O)c2ccccc2OC)cc1	none
COC(=O)C1=C(C)N(Cc2ccc(C(F)(F)F)cc2)C(=NCc2ccccc2)NC1c1ccccc1 (configuration not stated)	TAAR1 antag 51 (no result: OX1R antag-1, OX1R antag-2, CHO parental Ca) | nonsel antag count 36 | TAAR1 ant conf inactive | Ga16 ag counter 18 | TAAR1 ag count inactive
Fc1ccc2cnc(-c3ccccc3)c(-c3ccc(C(F)(F)F)cc3)c2c1	TAAR1 antag 63.2 | nonsel antag count inactive | TAAR1 ant conf inactive | Ga16 ag counter inactive | TAAR1 ag count inactive
Cc1c(Cl)c([N+](=O)[O-])nn1Cc1ccc(C(=O)N/N=C\c2cccc(Br)c2)o1	TAAR1 antag 64.6 | nonsel antag count 35.4 | TAAR1 ant conf inactive | Ga16 ag counter inactive | TAAR1 ag count inactive
COc1ccccc1CCNC(=O)c1cnn2c(C(F)F)cc(C)nc12	none
N#Cc1cccc(S(=O)(=O)NCC(=O)NCCCc2ccccc2)c1	none
CC(=O)c1ccc(-c2cccc(-c3nc4ccccn4c3NC3CCCCC3)c2)cc1	TAAR1 antag 58.7 | nonsel antag count 23.3 | TAAR1 ant conf inactive | Ga16 ag counter inactive | TAAR1 ag count inactive
Cc1ccc(NC(=O)Cn2nc(C(=O)O)c3ccccc3c2=O)cc1S(=O)(=O)N1CCCCCC1	TAAR1 antag 102 (no result: OX1R antag-1, OX1R antag-2, CHO parental Ca) | nonsel antag count 36 | TAAR1 ant conf inactive | Ga16 ag counter inactive | TAAR1 ag count inactive
O=C(/C=C/c1cn(-c2ccccc2)nc1-c1ccc2c(c1)OCCO2)NCCO	none
Cc1ccccc1N(C)C(=O)C1CCCN(c2ncnc3c2nc2n3CCCCC2)C1 (configuration not stated)	none
